# Most compounds without a hit are left out; they make up all but 3.2% or so of the library.
# rRNA inh HTS = inhibitors of bacterial rRNA selective over humanized ribosomes; E. coli WT GFP vs humanized-ribosome RFP mutants, fluorescence, 24 h; stronger effect = lower value; DMSO median 0, no signal -100; GFP signal change (wild-type ribosome), % (no concentration beside the values); 350,000 compounds, 1.6% hits; AID 720706;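 active means significant combined selectivity score with lowered wild-type GFP, culture density cut under 30%, mutant RFP and density less affected; inactive means any of these conditions unmet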
# DENV2 CPE rescue = protects cells from dengue virus 2 cytopathic effect; DENV2-infected cells, cytopathic effect rescue, plate reader; CPE inhibition, % at 9.99 µM; 350,000 compounds, 1.7% hits; in the data active means CPE inhibition above about 20%, passing the limit was not always enough; inconclusive means no clear call, values can overlap the other calls; tested in BHK-21 cells;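 further: 0% = median of neutral control wells and 100% = median of positive control wells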
# S100A4 MyoIIA = blocks human S100A4 binding to myosin IIA peptide; P26447; S100A4/TAMRA-MyoIIA peptide fluorescence polarization; inhibition, % at 10.7 µM; 360,000 compounds, 0.14% hits; AID 652163;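 active means mean inhibition of at least 70% across replicates, with every replicate also reaching that level; inconclusive means mean inhibition reaches 70% but some replicates fall short; inactive means mean inhibition below 70%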
#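 System – human S100A4 monomer protein, biochemical binding assay · Buffer or medium – Calcium-containing HEPES buffer, pH 7.2 · Timing – 5 min between mix addition and reading · Also added – TAMRA-labelled myosin IIA heavy-chain peptide probe, 5 nM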
# Cneo AK release = causes C. neoformans cell lysis; adenylate kinase release luminescence, 4 h; normalised: neutral wells 0, clomiphene wells 100; lysis activity, % at 15 µM; 360,000 compounds, 0.2% hits;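 active means mean lysis activity across replicates of at least 80%, whatever share of replicates individually reach that level; inactive means mean lysis activity below 80%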
#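 Material – Cryptococcus neoformans yeast cells · Quantity – 5 × 10^6 yeast cells/mL · Buffer or medium – YPD medium · Compound – single dose · Timing – 4 h static compound exposure, 37 °C, read 1 h post-reagent · Signal – adenylate kinase release luminescence · Read-out basis – lysis from increased AK signal · Benchmarks – Clomiphene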
# PfHsp90 yeast 2 = reduces growth (ATP signal) of yeast expressing P. falciparum Hsp90. S. cerevisiae expressing PfHsp90, BacTiter-Glo ATP, 48 h; yeast lacking PDR1 and PDR3 efflux regulators. inhibition, % at 9.4 µM. 310,000 compounds, 0.32% hits. AID 504621;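 active means every replicate shows inhibition above about 80%, whatever the replicate mean, limit read from the data; inconclusive means mean inhibition reaches the set limit but some replicate falls short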;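 further: 0% = DMSO neutral controls and 100% = 20 µM radicicol positive controls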
# AF4-AF9 inh = blocks AF4 peptide binding to human AF9. AID 651704. 350,000 compounds, 0.47% hits. AlphaScreen, biotin-AF4 peptide binding to FLAG-AF9. P42568. inhibition, % at 10 µM;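 active means every replicate reaching a set inhibition limit, whatever the replicate mean, cut at about 25% in these data; inconclusive means mean inhibition reaches that limit but some replicates miss it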;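 further: 0% = plate neutral control median and 100% = total signal loss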
# Target sequence (P42568 whole entry, looked up): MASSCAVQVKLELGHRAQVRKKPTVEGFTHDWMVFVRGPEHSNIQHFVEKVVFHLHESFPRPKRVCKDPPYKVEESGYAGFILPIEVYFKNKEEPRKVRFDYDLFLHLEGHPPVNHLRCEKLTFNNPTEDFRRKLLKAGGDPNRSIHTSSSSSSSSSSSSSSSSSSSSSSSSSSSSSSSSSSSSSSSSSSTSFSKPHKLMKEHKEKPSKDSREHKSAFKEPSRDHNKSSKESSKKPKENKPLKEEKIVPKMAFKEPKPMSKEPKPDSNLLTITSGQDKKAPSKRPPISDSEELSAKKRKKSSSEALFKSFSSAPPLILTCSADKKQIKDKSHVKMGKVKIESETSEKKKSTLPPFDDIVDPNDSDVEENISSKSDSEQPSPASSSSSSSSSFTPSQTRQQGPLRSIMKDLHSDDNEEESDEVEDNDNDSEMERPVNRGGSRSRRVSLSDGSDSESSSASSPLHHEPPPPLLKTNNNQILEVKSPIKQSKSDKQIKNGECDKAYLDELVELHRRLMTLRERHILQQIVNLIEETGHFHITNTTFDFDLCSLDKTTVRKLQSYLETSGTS
# The depositor's hits bear a star; ? = inconclusive; · = no result shown; + = active, no number; ! = repeats disagree.
SMILES,rRNA inh HTS,DENV2 CPE rescue,S100A4 MyoIIA,Cneo AK release,PfHsp90 yeast 2,AF4-AF9 inh
CCC(C)NC(=O)C(Sc1ccccc1)c1ccccc1 (configuration not stated),·,3,3,·,-33,-2
CC(C)NC(=O)Nc1ccc2c(c1)C(=O)N([C@@H](C)CO)C[C@@H](C)[C@H](CN(C)CC1CCCCC1)OCCCC[C@H](C)O2,4,?,0,2,·,-7
O=C1c2ccccc2NC(c2ccc(-c3cccs3)o2)N1O (configuration not stated),2,-9,-2,-2,·,10
O=C(C1CCCC1)N1CC[C@@H]2[C@H]1c1cc(Br)ccc1N[C@@H]2CO,-5,-7,9,·,·,-1
CC(C)NC(=O)N(C)C[C@@H]1OCCCC[C@@H](C)Oc2ccc(NC(=O)NC3CCCCC3)cc2C(=O)N([C@@H](C)CO)C[C@H]1C,-1,14,0,-1,·,-2
C[C@@H](NC(=O)C[C@H]1CC[C@H](NC(=O)CN2CCOCC2)[C@@H](CO)O1)c1ccccc1,0,·,-1,5,·,-1
C[C@@H]1CN([C@H](C)CO)C(=O)c2cc(C3=CCCCC3)cnc2O[C@H]1CN(C)C(=O)c1cccnc1,-2,-12,-2,-5,·,-3
CC(C)CC#Cc1ccc2c(c1)O[C@H](CN(C)Cc1cncnc1)[C@H](C)CN([C@@H](C)CO)S2(=O)=O,-9,-4,8,-2,·,5
COc1ccc(CC(=O)NNC(=O)COc2ccc(C)cc2)cc1S(=O)(=O)N1CCOCC1,9,40*,-3,2,21,-29
C[C@@H]1CN([C@@H](C)CO)C(=O)c2cc(NS(=O)(=O)c3cccs3)ccc2O[C@@H](C)CCCCO[C@H]1CN(C)Cc1ccc2c(c1)OCO2,-2,37*,·,25,·,·
COc1cccc(C#Cc2cnc3c(c2)C(=O)N([C@H](C)CO)C[C@H](C)[C@@H](CN(C)C(=O)C2CC2)O3)c1,5,16,-1,36,·,7
Clc1ccc(-c2cn(-c3ccc(Cl)cc3)c3[n+]2CCCCC3)cc1,-46*,-8,-12,·,15,-5
COc1cc(-c2cnc3c(NC(C)=O)cc(-c4ccccc4CN(C)C)cn23)cc(OC)c1OC,3,25*,-4,0,·,7
C[C@@H]1CN([C@@H](C)CO)C(=O)CCCn2cc(nn2)CO[C@H]1CN(C)S(=O)(=O)c1cccc(F)c1,8,1,-2,1,·,-1
COc1cccc2c1C(=O)c1c(O)c3c(c(O)c1C2=O)CC(O)(C(C)=O)CC3OC1CC(N(C)C)C(O)C(C)O1 (configuration not stated),20,-6,+,·,98*,14
CC1(C)c2ccccc2N(CC(N)=O)C12C=Cc1ccccc1O2 (configuration not stated),-16,-4,-65,0,14,7
CN1C(=O)c2cc(NC(=O)c3ccccc3Cl)ccc2OC[C@@H]2O[C@@H](CC(=O)O)CC[C@@H]21,2,-8,2,2,·,-1
C[C@@H]1CN([C@@H](C)CO)C(=O)c2cc(NS(=O)(=O)c3ccccc3)ccc2O[C@@H](C)CCCCO[C@@H]1CN(C)C(=O)Nc1ccc(C(F)(F)F)cc1,2,-13,3,2,·,-2
CO[C@@H]1CN(C)C(=O)c2ccc(NC(=O)Nc3c(C)noc3C)cc2OC[C@@H](C)NC[C@@H]1C,2,-4,-5,0,·,-3
O=C(NCc1ccccc1)C(c1ccc(C(F)(F)F)cc1)n1c(=O)c(-c2cc3ccccc3[nH]2)nc2ccccc21 (configuration not stated),7,38*,0,·,·,-50
N#Cc1ccc(-c2ccc3c(c2)[C@@H]2[C@@H](CCN2C(=O)Cc2ccccc2)[C@H](CO)N3)cc1,-46,4,2,1,·,-4
C[C@@H](NC(=O)C[C@@H]1C=C[C@H](NC(=O)C2CCC2)[C@@H](CO)O1)c1ccccc1,1,24*,-1,65,·,1
CC(C)(C)c1cc(CN2CCN(CCO)CC2)cc(C(C)(C)C)c1O,·,·,·,4,·,·
Cc1ccc(C2(CCNCc3ccc(N(C)C)cc3)CCOC(C(C)C)C2)cc1 (configuration not stated),-54,3,-12,·,-5,40*
Cc1cccc(N2CCN(C(C(=O)NCc3ccccc3)c3ccc(F)cc3)CC2)c1C (configuration not stated),5,59*,3,·,·,·
SMILES,rRNA inh HTS,DENV2 CPE rescue,S100A4 MyoIIA,Cneo AK release,PfHsp90 yeast 2,AF4-AF9 inh
Cc1ccc(NC(=O)CN2CCC(NC(=O)c3cccc(F)c3)CC2)cc1C,-2,34*,-4,4,4,2
CCn1c(SCc2nc(-c3ccc(OC)c(OC)c3)no2)nnc1-c1cccs1,-32*,5,7,1,-13,5
CCOc1ccc(NC(=O)/C(C#N)=C/c2cn(CC(=O)O)c3ccccc23)cc1,-26*,-2,0,2,-25,-3
CNC(=O)C[C@@H]1CC[C@H]2[C@@H](COc3ccc(NC(=O)c4ccc(OC)cc4)cc3C(=O)N2C)O1,2,64*,10,-4,·,-1
O=C(c1ccccc1F)N1C[C@@H]2O[C@H](CNS(=O)(=O)c3ccccc3)CC[C@@H]21,·,61*,-37,·,·,-4
C[C@H](CO)N1C[C@H](C)[C@H](CN(C)C(=O)Nc2ccc3c(c2)OCO3)Oc2ccc(NC(=O)Cn3cnnn3)cc2CC1=O,0,42*,2,-6,·,-1
O=C(C[C@@H]1C=C[C@H](NC(=O)c2ccccn2)[C@@H](CO)O1)NCc1cc(F)cc(F)c1,2,2,2,0,·,1
CCc1nc2nc(C)c(NS(=O)(=O)c3ccc(Br)s3)c(=O)n2[nH]1,-7,44*,8,-2,14,-9
COc1ccc(S(=O)(=O)N(C)C[C@H]2Oc3ncc(-c4ccncc4)cc3C(=O)N([C@@H](C)CO)C[C@H]2C)cc1,6,-3,90*,0,·,-33
C[C@H]1CN([C@@H](C)CO)C(=O)c2cc(C#CCc3ccccc3)cnc2O[C@H]1CN(C)C(=O)C1CCOCC1,4,?,-1,-5,·,6
COc1ccc(S(=O)(=O)N(C)C[C@@H]2Oc3ccc(NC(=O)Cc4ccccc4)cc3C(=O)N([C@H](C)CO)C[C@@H]2C)cc1,1,-13,-10,0,·,0
Cc1cc2n(n1)C(c1c[nH]c3ccccc13)Nc1ccccc1-2 (configuration not stated),·,·,·,-7,125*,·
Cc1[nH]c2ccccc2c1/C=N/NC(=O)c1cc(C(C)(C)C)[nH]n1,-12,57*,4,6,·,4
CC(C)(C)OC(=O)N[C@@H]1C=CC(=O)C1,10,-11,-1,·,·,-3
Cc1cc([N+](=O)[O-])ccc1-c1ccc(/C=N/NC(=O)c2ccc(Br)o2)o1,8,-3,-7,-2,-15,-10
O=C1c2ccccc2NC(c2ccc(-c3ccc(C(F)(F)F)cc3)o2)N1O (configuration not stated),10,·,-4,-3,101*,6
